These results are taken from publication PMC2222990 (The Journal of General Physiology, 1999).

Where only a bound is given, the exact number is not on record here.

One experiment relates to rod CNG channel. The note with it: ref Fodor et al., 1997a; cited from earlier work.
The target of experiment [1] is T1, bovine rod photoreceptor CNG channel α subunit (Bos taurus, UniProt Q00194).
T1 sequence (Q00194 1-690): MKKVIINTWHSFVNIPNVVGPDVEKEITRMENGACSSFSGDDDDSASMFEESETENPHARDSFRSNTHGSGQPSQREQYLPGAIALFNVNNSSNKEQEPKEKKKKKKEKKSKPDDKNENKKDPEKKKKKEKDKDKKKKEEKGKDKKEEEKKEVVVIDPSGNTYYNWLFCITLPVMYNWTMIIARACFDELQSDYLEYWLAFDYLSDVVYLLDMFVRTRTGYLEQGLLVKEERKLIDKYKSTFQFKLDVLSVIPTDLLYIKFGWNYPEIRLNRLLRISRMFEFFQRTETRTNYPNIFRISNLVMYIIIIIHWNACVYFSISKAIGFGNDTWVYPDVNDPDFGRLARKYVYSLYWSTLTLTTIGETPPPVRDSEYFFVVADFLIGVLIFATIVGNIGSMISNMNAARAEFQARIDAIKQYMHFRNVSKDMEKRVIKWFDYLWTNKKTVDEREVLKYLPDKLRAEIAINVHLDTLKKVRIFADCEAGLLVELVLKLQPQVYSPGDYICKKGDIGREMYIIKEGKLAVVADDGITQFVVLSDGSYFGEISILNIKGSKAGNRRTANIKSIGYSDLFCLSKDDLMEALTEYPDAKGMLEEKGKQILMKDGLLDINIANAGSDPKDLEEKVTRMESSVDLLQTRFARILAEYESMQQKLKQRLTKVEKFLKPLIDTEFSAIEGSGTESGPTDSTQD
In words: Inside-out patch clamp of rod CNG channels expressed in Xenopus oocytes. The experiment is classed as biochemical. The note with it: for effect on cGMP sensitivity (K 1/2 for cGMP): 10 μM genistein, 10 μM lavendustin A, 25 μM erbstatin. An outline of the steps: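 Inside-out patches from Xenopus oocytes 2–7 d after injection (vitelline membrane removed), 21–24°C, held at −75 mV. Pipette/bath solution: 115 mM NaCl, 5 mM EGTA, 1 mM EDTA, 10 mM HEPES, pH 7.5. Test compound preapplied 1 min to closed channels (±100 μM erbstatin) at 1 or 10 min after excision, or applied at steady state; then 2 mM cGMP. Currents normalized to Imax; Ki, Hill coefficient and cGMP K1/2 (4–5 cGMP levels) fitted to Hill equation; mean ± SEM.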
Background: In patch-clamp work, channel activity is measured electrically.

The target of experiment [2] is T2, rat olfactory CNG channels (Rattus norvegicus, UniProt Q00195).
T2 sequence (Q00195 1-664): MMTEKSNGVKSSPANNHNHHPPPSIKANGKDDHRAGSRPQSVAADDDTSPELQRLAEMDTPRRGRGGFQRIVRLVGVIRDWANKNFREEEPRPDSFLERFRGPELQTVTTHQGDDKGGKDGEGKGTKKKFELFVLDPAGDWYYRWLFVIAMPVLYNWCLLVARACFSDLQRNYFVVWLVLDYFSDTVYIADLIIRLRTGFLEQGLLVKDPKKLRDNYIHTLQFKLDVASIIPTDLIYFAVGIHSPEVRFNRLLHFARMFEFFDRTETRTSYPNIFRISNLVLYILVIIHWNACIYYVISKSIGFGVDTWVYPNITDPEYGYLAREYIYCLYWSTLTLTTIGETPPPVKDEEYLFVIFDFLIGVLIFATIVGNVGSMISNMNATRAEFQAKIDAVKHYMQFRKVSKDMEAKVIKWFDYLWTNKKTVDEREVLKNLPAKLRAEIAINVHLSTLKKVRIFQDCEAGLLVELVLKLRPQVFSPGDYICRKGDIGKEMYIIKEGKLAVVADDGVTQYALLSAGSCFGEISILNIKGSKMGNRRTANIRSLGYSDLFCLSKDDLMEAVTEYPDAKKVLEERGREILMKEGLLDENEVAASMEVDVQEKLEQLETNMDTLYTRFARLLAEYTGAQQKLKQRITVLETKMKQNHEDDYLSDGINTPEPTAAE
The class given is biochemical. The note with it: n = 10 patches.

The test system of experiment [3] is native CNG channels from salamander rod outer segments. In words: Inside-out patches with native CNG channels from rod outer segments. The experiment is classed as biochemical, tiger salamanders (Ambystoma tigrinum). The note with it: 100 μM genistein.
[4] abbreviates: 100 μM genistein, preexposure 1 min, 2 mM cGMP.

As for `CCCCNc1ccc(C(=O)OCCN(C)C)cc1` [tetracaine], the time of block with rod CNG channel was < 100 ms.

In the case of `O=C(O)c1cc(N(Cc2ccccc2O)Cc2cc(O)ccc2O)ccc1O` [lavendustin A], in experiment [1] (in the presence of ATP), the “effect on cGMP sensitivity (K 1/2 for cGMP)” value (shortened to “effect on cGMP sensitivity”) is listed as “increase in cGMP sensitivity”.

On to `O=c1c(-c2ccc(O)cc2)coc2cc(O)cc(O)c12` [genistein], for which the “effect on rat olfactory CNG channels” value in experiment [2] was “no effect”. In addition, the “time course of inhibition” value in experiment [1] was > 30 s. Further, the “residual current, % of maximal CNG current” value in experiment [1] (100 μM genistein with 100 μM erbstatin present) was 20%; in experiment [1] (100 μM genistein, without erbstatin), < 5%. In addition, in experiment [1] (setting [4]), the “residual current (fraction of total current with normal rapid activation)” value is reported as 4.5%. In addition, in experiment [1] (setting [4]), the “steady state current elicited by cGMP” value is reported as 40 % of control. Also, the “voltage dependence of inhibition” value in experiment [1] (100 μM genistein, saturating cGMP) is reported as “voltage-independent”. In experiment [1] (100 μM genistein, single exponential fit), the “time constant of slow current activation by cGMP” value is 10.6 s. Also, the Ki is 10.6 ± 1.3 µM in experiment [1] (K i for genistein inhibition of CNG current activation by cGMP, in the presence of 1 mM ATP) and 5 to 80 µM in experiment [1] (apparent affinity of genistein for the rod channel, closed to activated channels). Moreover, the “K i values at 1 versus 10 min after patch excision” value in experiment [1] (closed channels, residual current) is on record as “do not differ”. Further, the “extent of inhibition of steady state (fully activated) CNG current” value in experiment [1] (high genistein concentrations (e.g., 1 mM)) is given as “incomplete”. For the same compound, the “Hill coefficient for genistein inhibition” value was 1.9 ± 0.2 in experiment [1] (in the absence of ATP) and 2.0 ± 0.2 in experiment [1] (in the presence of ATP). Further, the results for the “effect on cGMP sensitivity” value in experiment [1] (in the absence of ATP) and in experiment [1] (in the presence of ATP) were “no effect” and “increase in cGMP sensitivity”, respectively. The inhibition (in general, the share of the control response that was lost under treatment) at 100 µM in experiment [1] (read-out: inhibition of closed channels, 100 μM genistein, without erbstatin) was > 95%. Also, in experiment [1] (saturating genistein (>100 μM)), the “extent of inhibition of closed channels” value is given as “complete inhibition”. Besides, in experiment [1] (single exponential fit, data not shown), the “time constant of inhibition of closed CNG channels” value was 8.9 s. Further, the “time required to recover from genistein inhibition” value in experiment [1] (unpublished observations) was > 60 s. Also, the “effect on cGMP-activated current of native channels” value in experiment [3] is “reduced the magnitude of the cGMP-activated current and slowed the activation kinetics”.

Regarding `O=c1c(-c2ccc(O)cc2)coc2cc(O)ccc12` [daidzein], in experiment [2], the “effect on rat olfactory CNG channels” value is given as “no effect”. In experiment [1] (saturating cGMP), the “effect on rod CNG channels (maximal current)” value is on record as “no effect”.

For `O=CN/C=C/c1cc(O)ccc1O` [erbstatin], the “effect on cGMP sensitivity” value in experiment [1] (in the presence of ATP) is on record as “increase in cGMP sensitivity”.
